This is an account of results in ChEMBL document CHEMBL3243943, “Adrenoceptor blocking agents. 2. 2-(alpha-Hydroxyarylmethyl)-3,3-dimethylaziridines, a new class of selective beta2-adrenoceptor antagonists” (J Med Chem, 1978).

Experiment [1] deals with Beta-2 adrenergic receptor (Cavia porcellus, UniProt Q8K4Z4). As to the kind of experiment: Inhibition of beta2-adrenergic receptor in guinea pig tracheal chain assessed as reversal of isoproterenol-induced effect after 15 mins. Set-up: species or system Trachea. The note with it: read-out: pA2 (converted).
The subject of experiment [2] is Felis catus. Briefly: Reversal of isoproterenol-induced increase in mean arterial blood pressure in cat assessed as depressor phase at 2.5 mg/kg, iv. It is filed as functional.
The test system of experiment [3] is Felis catus. Briefly: Reversal of epinephrine-induced increase in mean arterial blood pressure in cat at 2.5 mg/kg, iv. It is filed as functional.
For experiment [4], the system named is Felis catus. Briefly: Reversal of isoproterenol-induced increase in mean arterial blood pressure in cat assessed as pressor phase at 2.5 mg/kg, iv. It is filed as functional.
Experiment [5] concerns the target Beta-1 adrenergic receptor (Cavia porcellus, UniProt B0FL73). Briefly: Inhibition of beta1-adrenergic receptor in guinea pig auricle assessed as reversal of isoproterenol-induced effect. Particulars: read-out: pA2 (converted).
Experiment [6] relates to Cavia porcellus. Briefly: Anesthetic effect in guinea pig at 0.1 % by intradermal wheal method. The experiment is classed as functional, organism-based.
Experiment [7] has as its system Heart. Briefly: Antiarrhythmic activity against guinea pig auricle. Particulars: Cavia porcellus. It is filed as functional, tissue-based. The method in brief: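 Electrically driven isolated guinea pig auricles (Dawes method).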
Experiment [8] deals with Beta-2 adrenergic receptor (Cavia porcellus) (UniProt Q8K4Z4). Briefly: Inhibition of beta2-adrenergic receptor in guinea pig tracheal chain assessed as reversal of isoproterenol-induced effect at 3.44 X 10^-8 M to 1.376 X 10^-7 M incubated for 15 mins followed by compound washout measured after 30 to 60 mins. Particulars: Trachea.
The target is the same in experiment [9]. Briefly: Competitive inhibition of beta2-adrenergic receptor in guinea pig tracheal chain assessed as reversal of isoproterenol-induced effect at 3.44 X 10^-8 M to 1.376 X 10^-7 M after 15 mins. The method in brief:
(§1)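 Isolated guinea pig tracheal chain in Krebs bicarbonate Ringer at 36.5 ± 0.5 °C, gassed with O2 containing 5% CO2. Tone raised with acetylcholine, then cumulative isoproterenol (1×10^-5 to 1×10^-4 M) given after 15-min antagonist exposure. pA2 by linear extrapolation; mean ± SE, n experiments.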

For experiment [10], the system named is Trachea. Briefly: Cholinolytic activity in guinea pig trachea at 2.94 X 10^-7 M to 1.176 X 10^-6 M in presence of acetylcholine. The experiment is classed as functional, tissue-based. Particulars: Cavia porcellus. The method in brief: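 Guinea pig tracheal chain in Krebs bicarbonate Ringer at 36.5 ± 0.5 °C, gassed with O2/5% CO2. Acetylcholine responses examined in presence of test agent.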

Experiment [11] concerns Ileum. As to the kind of experiment: Cholinolytic activity in guinea pig ileum at 2.94 X 10^-7 M to 1.176 X 10^-6 M in presence of acetylcholine. Particulars: Cavia porcellus. The experiment is classed as functional, tissue-based. The method, boiled down: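 Isolated guinea pig ileum in oxygenated Tyrode solution at 36.5 ± 0.5 °C. Acetylcholine used as spasmogen; antagonism of contraction by test agent assessed.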

Experiment [12] has as its target Beta-2 adrenergic receptor (Cavia porcellus) (UniProt Q8K4Z4). Briefly: Inhibition of beta2-adrenergic receptor in guinea pig tracheal chain assessed as reversal of isoproterenol-induced effect at 5.868 X 10^-7 M to […] incubated for 15 mins followed by compound washout measured after 30 to 60 mins. Particulars: Trachea.
The target is the same in experiment [13]. Briefly: Competitive inhibition of beta2-adrenergic receptor in guinea pig tracheal chain assessed as reversal of isoproterenol-induced effect at 5.868 X 10^-7 M to […] after 15 mins. The method, boiled down: as §1
Experiment [14] shares this target. As to the kind of experiment: Competitive inhibition of beta2-adrenergic receptor in guinea pig tracheal chain assessed as reversal of isoproterenol-induced effect at 1.376 X 10^-7 M to 2.752 X 10^-7 M after 15 mins. The method in brief: as §1
Experiment [15] has the same target. As to the kind of experiment: Inhibition of beta2-adrenergic receptor in guinea pig tracheal chain assessed as reversal of isoproterenol-induced effect at 1.376 X 10^-7 M to 2.752 X 10^-7 M incubated for 15 mins followed by compound washout measured after 30 to 60 mins. Particulars: Trachea.
For experiment [16] the target is unchanged. As to the kind of experiment: Competitive inhibition of beta2-adrenergic receptor in guinea pig tracheal chain assessed as reversal of isoproterenol-induced effect at 5.36 X 10^-9 M to 8.576 X 10^-8 M after 15 mins. The method, boiled down:
as §1

The target is the same in experiment [17]. As to the kind of experiment: Inhibition of beta2-adrenergic receptor in guinea pig tracheal chain assessed as reversal of isoproterenol-induced effect at 5.36 X 10^-9 M to 8.576 X 10^-8 M incubated for 15 mins followed by compound washout measured after 30 to 60 mins. The note with it: Trachea.

Calls of active or inactive are those of the source. The calls are words filed in the database; no cut-off is given here.

Sequence of Beta-1 adrenergic receptor (B0FL73 whole entry): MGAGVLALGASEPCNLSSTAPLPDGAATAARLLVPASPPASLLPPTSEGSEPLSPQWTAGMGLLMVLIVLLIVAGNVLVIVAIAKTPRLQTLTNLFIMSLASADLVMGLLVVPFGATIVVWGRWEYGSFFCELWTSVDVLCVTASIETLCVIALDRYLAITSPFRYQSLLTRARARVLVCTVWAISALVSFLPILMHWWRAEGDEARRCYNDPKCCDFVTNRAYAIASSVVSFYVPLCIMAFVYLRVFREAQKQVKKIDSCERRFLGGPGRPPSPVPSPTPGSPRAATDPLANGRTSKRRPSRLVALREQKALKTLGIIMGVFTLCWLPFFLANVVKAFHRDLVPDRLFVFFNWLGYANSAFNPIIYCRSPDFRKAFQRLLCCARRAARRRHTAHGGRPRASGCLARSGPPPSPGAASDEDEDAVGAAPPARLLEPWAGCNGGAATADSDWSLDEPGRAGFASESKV
Sequence of Beta-2 adrenergic receptor (Cavia porcellus) (Q8K4Z4 whole entry, looked up): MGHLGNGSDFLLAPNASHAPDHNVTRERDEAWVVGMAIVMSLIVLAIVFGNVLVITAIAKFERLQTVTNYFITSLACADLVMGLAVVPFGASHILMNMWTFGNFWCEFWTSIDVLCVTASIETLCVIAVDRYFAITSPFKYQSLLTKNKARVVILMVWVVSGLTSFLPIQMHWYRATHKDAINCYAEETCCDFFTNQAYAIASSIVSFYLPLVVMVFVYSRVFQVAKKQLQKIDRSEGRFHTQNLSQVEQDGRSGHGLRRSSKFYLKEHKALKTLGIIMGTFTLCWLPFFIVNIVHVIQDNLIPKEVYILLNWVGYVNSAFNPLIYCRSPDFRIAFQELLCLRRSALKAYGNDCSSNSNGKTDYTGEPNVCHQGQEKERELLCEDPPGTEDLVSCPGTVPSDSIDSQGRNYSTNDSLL
Sequence of Beta-2 adrenergic receptor (Q8K4Z4 whole entry): as the sequence (Q8K4Z4 whole entry, looked up) above

`CC1(C)NC1C(O)c1ccccc1` (stereo in doubt; 1a) [listing 1 of 2 here]: the Kb in [1] was 0.0619 µM; in experiment [5], 43.2 µM. Further, the Activity in experiment [2] (2.5 mg/kg) is reported as -10%; in experiment [3] (2.5 mg/kg), 0%; in experiment [4] (2.5 mg/kg), 20%.

As for `CC1(C)NC1C(O)c1ccccc1` (stereo in doubt; 1b) [listing 1 of 2 here], the outcome in [6] and in experiment [7] was inactive. In addition, in [8], the inhibition entry was “inactive”. For the same compound, in [9], the inhibition entry is “Active”.

Take `CC1(C)NC1C(O)c1ccccc1` (stereo in doubt; 1b) [listing 2 of 2 here]: the Kb in experiment [1] was 0.0644 µM; in experiment [5], 344 µM. For the same compound, the Activity in experiment [2] (2.5 mg/kg) is 0%; in [3] (2.5 mg/kg), 11.1%; in experiment [4] (2.5 mg/kg), 0%.

As for `CC1(C)NC1C(O)c1ccc(Cl)c(Cl)c1` (stereo not drawn), the Kb in experiment [1] is 0.398 µM; in [5] it was 17.4 µM. Besides, the result in experiment [6], in experiment [10], in experiment [7] and in experiment [11] was Active. Besides, the Activity is 0% in experiment [2], 0% in [3] and -16% in [4]. For the same compound, the inhibition result in experiment [12] and in experiment [13] was “inactive” each time.

`CC1(C)NC1C(O)c1ccccc1` (stereo in doubt; 1a) [listing 2 of 2 here]: the outcome in experiment [6] and in [7] was inactive. Also, the inhibition result in experiment [14] was “Active”. The inhibition result in experiment [15] was “inactive”.

Take `CC1(C)NC1C(O)c1ccc2ccccc2c1` (stereo not drawn): the Kb in [1] is 0.00304 µM; in experiment [5], 344 µM. In addition, the result in [6] and in [7] was inactive. Further, in [16], the inhibition result is “Active”. Besides, the Activity was -33% in experiment [2], 62% in experiment [3] and 0% in experiment [4]. For the same compound, the inhibition entry in [17] is “inactive”.

Consider `CCN(CC)CCOC(=O)c1ccc(N)cc1`, for which the result in experiment [6] and in [7] was inactive.

For `CC(C)NCC(O)COc1cccc2ccccc12` (stereo not drawn) [PROPRANOLOL], the outcome in [7] was inactive. In addition, the Activity is recorded as -100% in [2] and 45% in experiment [3].
